{"source": "the RNAGym collection of RNA variant scans (doi:10.1126/science.aae0568)", "parents": {"B1": {"name": "tRNA (parent)", "chain": "GUUCCGUUGGCGUAAUGGUAACGCGUCUCCCUCCUAAGGAGAAGACUGCGGGUUCGAGUCCCGUACGGAACG"}}, "note": "Variants at the floor of the assay were thinned out.", "data": [{"variants_of": "B1", "assay": "yeast fitness relative to wild type (ratio to wild type); higher = fitter; tRNA-Arg(CCU), competitive growth, 37 C, YPD", "summary_of_the_method": "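For this measurement, the tRNA-Arg(CCU) gene was varied by chemical synthesis at a 3% per-site mutation rate across 69 sites, and each variant was placed at the native genomic locus in Saccharomyces cerevisiae. The pooled strains went through a 24-hour competition in YPD at 37°C in six parallel replicates, with amplicons from start and end populations read by 100-nucleotide paired-end sequencing. Darwinian fitness relative to wild type followed from the change in each genotype's frequency. Genotypes needed ≥ 100 starting reads, and estimates < 0.5 were set to 0.5.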", "values": [{"variant": "GUUCCGUUGACGUUAUGGUAACGCGUCUCCAUCCGAAGGAGAAGAAUGCGGGUUCGAGUCCCGUUCGGAACG", "note": "[G10A A14U C31A U35G C46A A65U]", "yeast fitness": "≤ 0.5"}, {"variant": "GUUCCGUUGACGUUAUGGUAACGCGUCUCCCUCCUAAGGAGAAGACUGCGGGUUCGAGUCCCGUAUGGAACG", "note": "[G10A A14U C66U]", "yeast fitness": "≤ 0.5"}, {"variant": "GUUCCGUUGACGUUAUGGAAACCCGUCUACCUCCUAAGGAGAAGACUGCGGGUUCGAGUCCCGUAAGGAACG", "note": "[G10A A14U U19A G23C C29A C66A]", "yeast fitness": "≤ 0.5"}, {"variant": "GUUCCGUUGACGUACUGGUAACGCGUCUCCCUCCUAAGGAGAAGACUGCGGGUUCGAGUCCCGUACGGAACG", "note": "[G10A A15C]", "yeast fitness": 0.613}, {"variant": "GUUCCGUUGACGUACUGGUAACGCGUCUCCCUCCUAAGGAGAAGCCUGGGGGUUCGAGUCCCGUACGGAACG", "note": "[G10A A15C A45C C49G]", "yeast fitness": 0.553}, {"variant": "GUUCCGUUGACGUACUGGUAACGCGUCUCCCUCCUAAGGAGAAGCCUGGGGGUUCGAGUCCCGUACUGCACG", "note": "[G10A A15C A45C C49G G67U A69C]", "yeast fitness": "≤ 0.5"}, {"variant": "GUUCCGUUGACGUACUGGUAACGCGUCUCCCUCAUAAGGAGAAGACUGUGGGUUCGAGUCGCGUACGGAACG", "note": "[G10A A15C C34A C49U C61G]", "yeast fitness": 0.603}, {"variant": "GUUCCGUUGACGUACUGGUAACGCGUCUCCCUCAUAAGGAGAAGACUGCGGGUUCAAGUCCCGUACGGAACG", "note": "[G10A A15C C34A G56A]", "yeast fitness": "≤ 0.5"}, {"variant": "GUUCCGUUGACGUACUGGUAACGCAUCUCCCUCCUAAGGAGAAGACUGCGGGUUCGAGUCCCGUACGGAACG", "note": "[G10A A15C G25A]", "yeast fitness": 0.582}, {"variant": "GUUCCGUUGACGUACUGGUAACGCAUCUCCCUCCUAAGGAGAAGACUGCGGGUUGGAGCUCCGUACUGAACG", "note": "[G10A A15C G25A C55G U59C C60U G67U]", "yeast fitness": "≤ 0.5"}, {"variant": "GUUCCGUUGACGUACUGGUAACGCGUCUCCCUCCUAAGCAGAAGACUGCGGGUUCGAGUCCCGUACGGAACG", "note": "[G10A A15C G39C]", "yeast fitness": "≤ 0.5"}, {"variant": "GUUCCGUUGACGUAGUGGUAACGCGUCUCCCUCCUAAGGAGCAGACUGCCGGUUCGAGUCCCGUACGGAACG", "note": "[G10A A15G A42C G50C]", "yeast fitness": "≤ 0.5"}, {"variant": "GUUCCGUUGACGUAGUGGUAACGCGUCUCCCUCCUAAGGAGAAGACUGCGGGUUCGAGUCCCGUUCGGAACG", "note": "[G10A A15G A65U]", "yeast fitness": 0.702}, {"variant": "GUUCCGUUGACGUAGUGGUAACGCGUCUCCCUCGUAAGGAGAAGACUGCGGGUUCGAGUCCCGUACGAAACG", "note": "[G10A A15G C34G G68A]", "yeast fitness": "≤ 0.5"}, {"variant": "GUUCCGUUGACGUAGUGGUAACGCGUCUCCCUCGUAAGGAGAAGACUGCGGGUUCGAGUCCCGUACGCAACG", "note": "[G10A A15G C34G G68C]", "yeast fitness": "≤ 0.5"}, {"variant": "GUUCCGUUGACGUAGUGGUAACGCGUCUCCCUCCUAAGGAGAAGACUGGGGGUUCGAGUCCCGUACGUAACG", "note": "[G10A A15G C49G G68U]", "yeast fitness": "≤ 0.5"}, {"variant": "GUUCCGUUGACGUAGUGGUAACGCGUCUCCCUCCUAACGAGAAGACUGCGGGUUCGAGUCCCGUACGGAACG", "note": "[G10A A15G G38C]", "yeast fitness": "≤ 0.5"}, {"variant": "GUUCCGUUGACGUAUUGGUAACGCGUCUCCCUCCUAAGGAGAAGACUGCGGGUUCGAGUCCCGUACGGAACG", "note": "[G10A A15U]", "yeast fitness": 0.681}, {"variant": "GUUCCGUUGACGUAUUGGUACCGCCUCUCCCUCCUAAGGAGAAGACUGCGGGUUCGAGUCCCGUACGGAACG", "note": "[G10A A15U A21C G25C]", "yeast fitness": 0.533}, {"variant": "GUUCCGUUGACGUAUUGGUACCGCCUCUCCCUCCUAAGGAGAAGACUGCGGGUUCGAGUCCAGUACGGAACG", "note": "[G10A A15U A21C G25C C62A]", "yeast fitness": "≤ 0.5"}, {"variant": "GUUCCGUUGACGUAUUGGUACCGCCUCUCCCUCCUAAGGAGAAGACUGCGGGUUCGAGUCCCGUAUUAAACG", "note": "[G10A A15U A21C G25C C66U G67U G68A]", "yeast fitness": "≤ 0.5"}, {"variant": "GUUCCGUUGACGUAUUGGUACCGCCUCUCCCUCCUAAGGAGAAGACUGCGGGUUCAAGUCCCGUACGGAACG", "note": "[G10A A15U A21C G25C G56A]", "yeast fitness": "≤ 0.5"}, {"variant": "GUUCCGUUGACGUAUUGGUAACGCGUCUCCCUCCUUAGGAGAAGACUGCGGGUUCGAGUCCCAUACGGAACG", "note": "[G10A A15U A36U G63A]", "yeast fitness": "≤ 0.5"}, {"variant": "GUUCCGUUGACGUAUUGGUAACGCGUCUCCCUCCUAAGGAGAAGACUGCGGGUUCGAGUCCCGUACGGAGCG", "note": "[G10A A15U A70G]", "yeast fitness": "≤ 0.5"}, {"variant": "GUUCCGUUGACGUAUUCGUAACGCGUCUCCCUCCUAAGGAGAAGUCUGGGGGUUCGAGUCCCGUACGGAUCG", "note": "[G10A A15U G17C A45U C49G A70U]", "yeast fitness": "≤ 0.5"}, {"variant": "GUUCCGUUGACGUAAUGGUCACGCGUCUCCCUCCUAAGGAGAAGACUGCGGGUUCGCGUCCCGUACGGAACG", "note": "[G10A A20C A57C]", "yeast fitness": "≤ 0.5"}, {"variant": "GUUCCGUUGACGUAAUGGUCACGCGUGUCCCUCCUAAGGGGAAGACUGCGGGUUCGAGUCCCGUACGGACCG", "note": "[G10A A20C C27G A40G A70C]", "yeast fitness": "≤ 0.5"}, {"variant": "GUUCCGUUGACGUAAUGGUCACGCGUGUCCCUCCUAAGGGGAAGACUGCGGGUUCCAGUCCCGUACGGAACG", "note": "[G10A A20C C27G A40G G56C]", "yeast fitness": "≤ 0.5"}, {"variant": "GUUCCGUUGACGUAAUGGUCACGCGUCUCCCUCCUAAAGAAAAGACUGCGGGUUCGAGUCCCGUCCGGAACG", "note": "[G10A A20C G38A G41A A65C]", "yeast fitness": "≤ 0.5"}, {"variant": "GUUCCGUUGACGUAAUGGUCACGCGUCUCCCUCCUAAAGAAAAGACUGUGGGUUCGUGUCCCGUACGGAACG", "note": "[G10A A20C G38A G41A C49U A57U]", "yeast fitness": "≤ 0.5"}, {"variant": "GUUCCGUUGACGUAAUGGUCACGCGUCUCCCUCCUAAAGAAAAGACUGUGGGUUCGAGUCCCGUUCGGAACG", "note": "[G10A A20C G38A G41A C49U A65U]", "yeast fitness": "≤ 0.5"}, {"variant": "GUUCCGUUGACGUAAUGGUGACGCGUCUCCCUCCUAAGGAGAAGACUGCGGGUUCGAGUCCCGUACGGAACG", "note": "[G10A A20G]", "yeast fitness": 0.649}, {"variant": "GUUCCGUUGACGUAAUGGUGACGCGUCUCCCUCCUAAGGCGCAGACUGCGGGUUCGAGUCCCGUACGGAACG", "note": "[G10A A20G A40C A42C]", "yeast fitness": "≤ 0.5"}, {"variant": "GUUCCGUUGACGUAAUGGUGACGCGUCUUCCUCCUAAGGAGAAGACUGUGGGUUCAAGUCCCAUACGGAACG", "note": "[G10A A20G C29U C49U G56A G63A]", "yeast fitness": "≤ 0.5"}, {"variant": "GUUCCGUUGACGUAAUGGUGACGCGUCUCCCUCCUAAGGAGAAGAUUGCUGGUUUGAGUCCCGUACGGAACG", "note": "[G10A A20G C46U G50U C55U]", "yeast fitness": "≤ 0.5"}, {"variant": "GUUCCGUUGACGUAAUGGUGACGCGUCUCCCUCCUAAGGAAAAGACUGUGGGAUCGAGUCCCGUAGGGAACG", "note": "[G10A A20G G41A C49U U53A C66G]", "yeast fitness": "≤ 0.5"}, {"variant": "GUUCCGUUGACGUAAUGGUGACGCGCCUCCCUCCUAAGGAGAAGACUGCGGGUUCGAGUCCCGUACGGCGCG", "note": "[G10A A20G U26C A69C A70G]", "yeast fitness": "≤ 0.5"}, {"variant": "GUUCCGUUGACGUAAUGGUGACGCGCCUCCCUCCUAAGAAGAAGACUGCAGGUUCGAGUCCCGUACGGAACG", "note": "[G10A A20G U26C G39A G50A]", "yeast fitness": "≤ 0.5"}]}]}
